Assay [1] addresses T1, 5-hydroxytryptamine receptor 1A (Rattus norvegicus) (UniProt P19327).
T1 sequence (whole entry): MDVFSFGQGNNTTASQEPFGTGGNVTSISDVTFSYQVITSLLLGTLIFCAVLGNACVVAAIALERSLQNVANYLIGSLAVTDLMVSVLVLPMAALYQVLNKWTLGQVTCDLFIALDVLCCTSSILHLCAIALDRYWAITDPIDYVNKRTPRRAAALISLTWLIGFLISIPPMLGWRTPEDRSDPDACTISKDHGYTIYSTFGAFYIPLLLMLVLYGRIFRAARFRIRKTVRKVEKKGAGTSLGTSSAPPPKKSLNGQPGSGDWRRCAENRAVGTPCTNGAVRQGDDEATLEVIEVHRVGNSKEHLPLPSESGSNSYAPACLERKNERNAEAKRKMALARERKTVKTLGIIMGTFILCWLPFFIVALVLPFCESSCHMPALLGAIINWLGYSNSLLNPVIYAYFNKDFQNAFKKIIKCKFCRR
As to the kind of experiment: Evaluated for the 5-hydroxytryptamine 1A receptor agonist activity in LY-293284 trained rats. The assay is classed as functional. The procedure, abridged: (§1)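 Rats trained (FR50, 15-min sessions) to discriminate ip training drug from saline: LSD 0.08 mg/kg (186 nmol/kg), DOI 0.4 mg/kg (1.12 µmol/kg) or LY293284 0.025 mg/kg (75 nmol/kg), in 0.9% saline. Test drugs given ip 30 min (or 15 min) before extinction sessions. At least three doses, at least eight rats per dose. Scored quantally as %SDL. ED50 and 95% CI by Litchfield–Wilcoxon.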

In assay [2] the test system is Rattus norvegicus. Description: Maximum percentage of LSD-trained rats responding on the training drug lever at 8 umol/kg. The assay is classed as functional. The method in brief: as §1
The target in assay [3] is T2, 5-hydroxytryptamine receptor 2A (Rattus norvegicus, UniProt P14842). As to the kind of experiment: Evaluated for the binding constant at [125I]-DOI-labeled rat 5-hydroxytryptamine 2A receptor. The procedure, abridged: (§2)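 Competition binding with membranes from harvested cells. Rat 5-HT2A or 5-HT2C receptors were expressed in NIH3T3 cells and labelled with 0.20 nM [125I]DOI. […] Buffer was 50 mM Tris, 0.5 mM EDTA, 10 mM MgCl2, pH 7.4. Incubation ran 60 min at 25 °C, then filtration and counting. Ten concentrations were run in duplicate, n = 3-5. Ki was obtained by Cheng–Prusoff.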

Assay [4] has as its target 5-hydroxytryptamine receptor 2A (Rattus norvegicus) (UniProt P14842). As to the kind of experiment: Intrinsic activity was determined at 5-hydroxytryptamine 2A receptor which is percentage response given compared with the response produced by 10 uM serotonin. The procedure, abridged:
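Cells were pretreated 15 min with 10 µM pargyline and 10 mM LiCl, then exposed to agonist for 30 min at 37 °C. Inositol phosphates were separated on Dowex-1 and counted. EC50 was taken for PI turnover. Intrinsic activity is the response relative to 10 µM serotonin. Repeated 3-4 times.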

Assay [5] addresses T2, 5-hydroxytryptamine receptor 2A. Description: Evaluated for the effective concentration at [125I]-DOI-labeled rat 5-hydroxytryptamine 2A receptor.
Assay [6] concerns the target T3, 5-hydroxytryptamine receptor 1A (Homo sapiens, UniProt P08908).
T3 sequence (P08908 whole entry): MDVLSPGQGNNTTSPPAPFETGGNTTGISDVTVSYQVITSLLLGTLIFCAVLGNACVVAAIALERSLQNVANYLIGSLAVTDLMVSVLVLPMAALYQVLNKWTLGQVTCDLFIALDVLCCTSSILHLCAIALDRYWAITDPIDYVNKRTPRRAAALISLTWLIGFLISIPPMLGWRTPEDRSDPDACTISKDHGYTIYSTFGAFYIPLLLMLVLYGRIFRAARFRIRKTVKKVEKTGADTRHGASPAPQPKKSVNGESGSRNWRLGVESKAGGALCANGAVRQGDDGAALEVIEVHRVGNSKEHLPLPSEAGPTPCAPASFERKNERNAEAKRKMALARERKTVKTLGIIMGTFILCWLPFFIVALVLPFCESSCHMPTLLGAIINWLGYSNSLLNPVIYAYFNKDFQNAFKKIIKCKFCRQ
Description: Evaluated for the binding constant at [3H]8-OH-DPAT-labeled human 5-hydroxytryptamine 1A receptor receptor.

The target in assay [7] is T4, 5-hydroxytryptamine receptor 2C (Rattus norvegicus, UniProt P08909).
T4 sequence (P08909 whole entry): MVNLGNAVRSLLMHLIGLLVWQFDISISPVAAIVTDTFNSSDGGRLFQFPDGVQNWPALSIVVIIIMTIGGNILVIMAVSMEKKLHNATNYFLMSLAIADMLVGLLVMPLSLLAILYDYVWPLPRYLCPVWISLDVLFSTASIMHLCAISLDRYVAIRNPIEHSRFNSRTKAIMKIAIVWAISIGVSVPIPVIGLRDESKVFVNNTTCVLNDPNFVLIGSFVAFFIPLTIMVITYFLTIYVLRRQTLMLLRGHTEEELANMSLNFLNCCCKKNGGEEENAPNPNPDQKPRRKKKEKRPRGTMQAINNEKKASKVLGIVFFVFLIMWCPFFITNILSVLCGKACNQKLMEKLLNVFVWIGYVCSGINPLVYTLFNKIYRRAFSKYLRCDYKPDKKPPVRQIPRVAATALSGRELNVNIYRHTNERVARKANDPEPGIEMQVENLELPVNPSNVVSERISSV
Description: Evaluated for the binding constant at [125I]-DOI-labeled rat 5-hydroxytryptamine 2C receptor. The procedure, abridged: as §2

For assay [8], the system named is Rattus norvegicus. As to the kind of experiment: Maximum percentage of DOI-trained rats responding on the training drug lever at 4 umol/kg. The assay is classed as functional. The method in brief:
as §1

Assay [9] has as its target T3, 5-hydroxytryptamine receptor 1A. Description: Evaluated for the binding constant at [3H]8-OH-DPAT-labeled human 5-hydroxytryptamine 1A receptor.
For assay [10], the species on record is Rattus norvegicus. Description: Evaluated in the two-lever drug discrimination assay in LSD trained rats to assess hallucinogenic-like activity (95% confidence intervals). The assay is classed as functional. The procedure, abridged: as §1
Assay [11] is filed under the species Rattus norvegicus. As to the kind of experiment: Evaluated in the two-lever drug discrimination assay in DOI trained rats to assess hallucinogenic-like activity (95% confidence intervals). The assay is classed as functional. The method in brief:
as §1

The target in assay [12] is T3, 5-hydroxytryptamine receptor 1A. As to the kind of experiment: EC50 for inhibition of 50 uM forskolin-stimulated cAMP accumulation against 5-hydroxytryptamine 1A receptor. The assay is classed as functional. (Cyclic AMP is a second messenger, typically raised through Gs and lowered through Gi signalling.)
Assay [13] deals with Rattus norvegicus. As to the kind of experiment: Maximum percentage of DOI-trained rats responding on the training drug lever at 1 umol/kg. The assay is classed as functional. The procedure, abridged:
as §1

Assay [14] relates to Rattus norvegicus. Description: Maximum percentage of LSD-trained rats responding on the training drug lever at 2 umol/kg. The assay is classed as functional. The procedure, abridged: as §1
In assay [15] the test system is Rattus norvegicus. As to the kind of experiment: Maximum percentage of DOI-trained rats responding on the training drug lever at 8 umol/kg. The assay is classed as functional. The method in brief:
as §1

T2 sequence (P14842 whole entry): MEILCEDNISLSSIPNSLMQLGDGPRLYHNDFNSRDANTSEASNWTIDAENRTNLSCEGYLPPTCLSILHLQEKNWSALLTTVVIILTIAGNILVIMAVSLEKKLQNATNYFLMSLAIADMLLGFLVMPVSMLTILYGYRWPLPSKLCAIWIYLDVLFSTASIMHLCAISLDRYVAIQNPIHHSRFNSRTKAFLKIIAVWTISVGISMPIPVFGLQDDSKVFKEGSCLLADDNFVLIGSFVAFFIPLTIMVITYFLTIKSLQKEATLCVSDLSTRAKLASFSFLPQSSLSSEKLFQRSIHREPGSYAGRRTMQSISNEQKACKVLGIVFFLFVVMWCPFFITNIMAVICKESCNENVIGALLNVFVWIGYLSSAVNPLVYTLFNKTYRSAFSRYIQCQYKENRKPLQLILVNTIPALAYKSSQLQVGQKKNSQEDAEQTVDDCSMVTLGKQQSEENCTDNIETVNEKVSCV
5-hydroxytryptamine receptor 2A (Rattus norvegicus), sequence (P14842 whole entry): as above

As usually defined, the ED50 is the midpoint of the dose-response relation. Low readings indicate an effect at a small dose, high ones a need for a large dose. In turn, `CCCN(CCC)C1CCc2cccc(O)c2C1` (centres undefined) came in with an ED50 in assay [1] of 0.099 µmol/kg.

The Ki is a dissociation constant, usually derived from enzyme kinetics or from competition with a known ligand. Read a low Ki as higher affinity. As a reminder, the EC50 is the concentration giving half of the maximal effect. Low values mean an effect from little substance, high ones a need for much substance. As for `CN(C)CCc1c[nH]c2c(F)ccc(O)c12`, the ED50 in [2] was determined as 63 µmol/kg. Besides, the Ki in assay [3] is 13 nM; in assay [6], 120 nM; in assay [7] it was 5.4 nM. In addition, in [4], the Intrinsic activity came out at 76%. The compound further displayed an EC50 in assay [5] of 4920 nM.

As to `COc1cc2c(CCN(C)C)c[nH]c2cc1F`, the figures for the ED50 in [8] and in assay [10] were 50 µmol/kg and 4.72 µmol/kg, respectively. For the same compound, the results for the Ki in assay [3], in [9] and in [7] were 33 nM, 84.5 nM and 19 nM, respectively. For the same compound, in assay [4], the Intrinsic activity was 110%. A half-maximal effect in assay [5] (EC50) was put at 7900 nM.

`CN(C)CCc1c[nH]c2cc(F)cc(O)c12`: the Intrinsic activity in assay [4] worked out at 85%. In assay [5], this compound showed an EC50 of 2600 nM. In addition, the results for the Ki in assay [9] and in [7] were 114 nM and 7.4 nM, respectively.

Turning to `COc1cc(CC(C)N)c(OC)cc1I` (centres undefined), the ED50 in assay [11] stood at 0.3 µmol/kg; in [10], 0.27 µmol/kg.

Take `CCCN(CCC)C1Cc2c[nH]c3ccc(C(C)=O)c(c23)C1` (centres undefined) [LY-293284]: the 50% effect level in assay [1] (ED50) was put at a dose of 0.031 µmol/kg. This compound also showed an EC50 in assay [12] of 0.13 nM.

Take `CCN(CC)CCc1c[nH]c2ccccc12`: the Ki in [3] turned out to be 133 nM; in assay [9], 47 nM; in [7], 104 nM. Further, in assay [4], the Intrinsic activity was found to be 82%. Also, the figures for the EC50 in assay [5] and in [12] were 5370 nM and 680 nM, respectively. Besides, in assay [10], the ED50 came to 2.53 µmol/kg.

Turning to `CCN(CC)C(=O)[C@@H]1C=C2c3cccc4[nH]cc(c34)C[C@H]2N(C)C1` [LYSERGIDE], the values for the ED50 in assay [11] and in assay [10] were 0.014 µmol/kg and 0.037 µmol/kg, respectively.

In the case of `COc1ccc2[nH]cc(CCN(C)C)c2c1F`, the ED50 in [1] was 0.17 µmol/kg; in [13], 66 µmol/kg; in [14], 22 µmol/kg. The Ki in assay [3] was 122 nM; in [7], 55 nM. In assay [4], the Intrinsic activity worked out at 88%. Besides, the EC50 came out at 18100 nM in assay [5] and 0.93 nM in assay [12].

Turning to `CCN(CC)CCc1c[nH]c2cc(F)ccc12`, the results for the ED50 in assay [15] and in assay [2] were 33 µmol/kg and 40 µmol/kg, respectively. Besides, the Ki is 145 nM in assay [3], 256 nM in assay [9] and 210 nM in [7]. The Intrinsic activity in [4] came to 63%. The EC50 was 33900 nM in assay [5] and 3700 nM in [12].

`CCN(CC)CCc1c[nH]c2ccc(OC)cc12`: the Ki in assay [3] came to 42 nM; in assay [9] it was 1.7 nM; in [7], 16 nM. Moreover, the Intrinsic activity in assay [4] turned out to be 99%. For the same compound, the results for the EC50 in assay [5] and in assay [12] were 2390 nM and 22 nM, respectively. The same compound showed a median effective dose (ED50) in [10] of 1.49 µmol/kg.
